Measurements taken from ChEMBL document CHEMBL3352165 (Eur J Med Chem, 2014).
Calls of active or inactive are those of the source. The calls are words filed in the database; no cut-off is given here.

Experiments:
[1] = Cytotoxicity against human SKBR3 cells assessed as inhibition of cell growth after 72 hrs by sulforhodamine B assay; type: functional, cell-based; details: SK-BR-3, 72 h
In short: (§1)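 Cells grown in RPMI-1640 with 5% FBS and plated at 5.0×10^4/ml. Next day exposed to 0.5–5000 ng/ml for 3 days. Survival read by sulforhodamine B staining. IC50 taken from growth curves; mean of at least three determinations.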

BT-474 [2] = test: Cytotoxicity against human BT474 cells assessed as inhibition of cell growth after 72 hrs by sulforhodamine B assay; type: functional, cell-based; details: BT-474, 72 h; in short: as §1
A-431 = test: Cytotoxicity against human A431 cells assessed as inhibition of cell growth after 72 hrs by sulforhodamine B assay; type: functional, cell-based; details: A-431, 72 h; in short: as §1
MCF7 = test: Cytotoxicity against human MCF7 cells assessed as inhibition of cell growth after 72 hrs by sulforhodamine B assay; type: functional, cell-based; details: MCF7, 72 h; in short: as §1
BT-474 [3] = test: Induction of cell cycle arrest in human BT474 cells assessed as accumulation at G1 phase at 0.001 uM incubated for 12 hrs by propidium iodide staining based flow cytometry (reference value: 67%); type: functional
BT-474 [4] = test: Induction of cell cycle arrest in human BT474 cells assessed as accumulation at G2/M phase at 0.001 uM incubated for 12 hrs by propidium iodide staining based flow cytometry (reference value: 14%); type: functional
BT-474 [5] = test: Induction of cell cycle arrest in human BT474 cells assessed as accumulation at S phase at 0.001 uM incubated for 12 hrs by propidium iodide staining based flow cytometry (reference value: 19%); type: functional
BT-474 [6] = test: Induction of apoptosis in human BT474 cells at 0.001 uM incubated for 12 hrs by propidium iodide staining based flow cytometry (reference value: 1%); type: functional
BT-474 [7] = test: Induction of cell cycle arrest in human BT474 cells assessed as accumulation at G1 phase at 0.01 uM incubated for 12 hrs by propidium iodide staining based flow cytometry (reference value: 67%); type: functional
BT-474 [8] = test: Induction of cell cycle arrest in human BT474 cells assessed as accumulation at G2/M phase at 0.01 uM incubated for 12 hrs by propidium iodide staining based flow cytometry (reference value: 14%); type: functional
BT-474 [9] = test: Induction of cell cycle arrest in human BT474 cells assessed as accumulation at S phase at 0.01 uM incubated for 12 hrs by propidium iodide staining based flow cytometry (reference value: 19%); type: functional
BT-474 [10] = test: Induction of apoptosis in human BT474 cells at 0.01 uM incubated for 12 hrs by propidium iodide staining based flow cytometry (reference value: 1%); type: functional
BT-474 [11] = test: Induction of cell cycle arrest in human BT474 cells assessed as accumulation at G1 phase at 0.1 uM incubated for 12 hrs by propidium iodide staining based flow cytometry (reference value: 67%); type: functional
BT-474 [12] = test: Induction of cell cycle arrest in human BT474 cells assessed as accumulation at G2/M phase at 0.1 uM incubated for 12 hrs by propidium iodide staining based flow cytometry (reference value: 14%); type: functional
BT-474 [13] = test: Induction of cell cycle arrest in human BT474 cells assessed as accumulation at S phase at 0.1 uM incubated for 12 hrs by propidium iodide staining based flow cytometry (reference value: 19%); type: functional
BT-474 [14] = test: Induction of apoptosis in human BT474 cells at 0.1 uM incubated for 12 hrs by propidium iodide staining based flow cytometry (reference value: 1%); type: functional
BT-474 [15] = test: Induction of cell cycle arrest in human BT474 cells assessed as accumulation at G1 phase at 1 uM incubated for 12 hrs by propidium iodide staining based flow cytometry (reference value: 67%); type: functional
BT-474 [16] = test: Induction of cell cycle arrest in human BT474 cells assessed as accumulation at G2/M phase at 1 uM incubated for 12 hrs by propidium iodide staining based flow cytometry (reference value: 14%); type: functional
BT-474 [17] = test: Induction of cell cycle arrest in human BT474 cells assessed as accumulation at S phase at 1 uM incubated for 12 hrs by propidium iodide staining based flow cytometry (reference value: 19%); type: functional
BT-474 [18] = test: Induction of apoptosis in human BT474 cells at 1 uM incubated for 12 hrs by propidium iodide staining based flow cytometry (reference value: 1%); type: functional
BT-474 [19] = test: Induction of cell cycle arrest in human BT474 cells assessed as accumulation at G1 phase at 10 uM incubated for 12 hrs by propidium iodide staining based flow cytometry (reference value: 67%); type: functional
BT-474 [20] = test: Induction of cell cycle arrest in human BT474 cells assessed as accumulation at G2/M phase at 10 uM incubated for 12 hrs by propidium iodide staining based flow cytometry (reference value: 14%); type: functional
BT-474 [21] = test: Induction of cell cycle arrest in human BT474 cells assessed as accumulation at S phase at 10 uM incubated for 12 hrs by propidium iodide staining based flow cytometry (reference value: 19%); type: functional
BT-474 [22] = test: Induction of apoptosis in human BT474 cells at 10 uM incubated for 12 hrs by propidium iodide staining based flow cytometry (reference value: 1%); type: functional
[23] = Antitumor activity against human Calu3 cells xenografted in BALB/cA mouse assessed as tumor growth inhibition at 200 mg/kg, po; type: functional; details: Calu-3, read-out: TGI
In short: (§2)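 Female BALB/cA nude mice, 6–7 weeks old, implanted s.c. on midright side with 2×10^6 Calu-3 cells in 0.2 ml PBS. Grouped at 60–150 mm³ tumour volume (6 per treated group, 12 vehicle). Oral dosing in 0.5% CMC with 0.1% Tween-80. Caliper volume = L×W²×0.5; inhibition = (1 − T/C)×100% on relative tumour volume; weight tracked for 21 d.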

[24] = Antitumor activity against human Calu3 cells xenografted in BALB/cA mouse assessed as tumor growth inhibition at 100 mg/kg, po; type: functional; details: Calu-3, read-out: TGI; in short: as §2
Mus musculus [25] = test: Toxicity in human Calu3 cells xenografted BALB/cA mouse assessed as body weight loss at 100 mg/kg, po measured every other day for 21 days; type: organism-based, Calu-3; parameters: dose 100 mg/kg, route oral; details: in vivo, 504 h
In short: (§3)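 Female BALB/cA nude mice, 6–7 weeks old, implanted s.c. on the mid-right flank with 2×10^6 Calu-3 cells in 0.2 ml PBS. At 60–150 mm³ tumour volume, mice randomised into six per treatment group (twelve vehicle controls). Oral dosing in 0.5% CMC aqueous solution with 0.1% Tween-80. Body weight recorded every other day for 21 d.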

Mus musculus [26] = test: Toxicity in human Calu3 cells xenografted BALB/cA mouse assessed as body weight loss at 200 mg/kg, po measured every other day for 21 days; type: organism-based, Calu-3; parameters: dose 200 mg/kg, route oral; details: in vivo, 504 h; in short: as §3
[27] = target: T1, Receptor tyrosine-protein kinase erbB-2 (Homo sapiens, UniProt P04626); details: BT-474, 0.001 to 10 uM
[28] = target: T1, Receptor tyrosine-protein kinase erbB-2; details: BT-474, 0.001 to 10 uM; remark: listed apart in the source
[29] = target: T1, Receptor tyrosine-protein kinase erbB-2; details: BT-474, 0.001 to 10 uM; remark: listed apart in the source
cells [30] = details: Homo sapiens, Calu-3, 72 h
MDA-MB-453 = test: cells; details: Homo sapiens, MDA-MB-453, 72 h
cells [31] = details: Homo sapiens, SK-OV-3, 72 h
MDA-MB-231 = test: cells; details: Homo sapiens, MDA-MB-231, 72 h
NCI-H460 = test: cells; details: Homo sapiens, NCI-H460, 72 h
MRC5 = test: cells; details: Homo sapiens, MRC5, 72 h
[32] = target: Vascular endothelial growth factor receptor 2 (Homo sapiens, UniProt P35968); test: Inhibition of KDR phosphorylation (unknown origin) expressed in human HUVEC at 0.001 to 1 uM incubated for 2 hrs by Western blot method
[33] = target: Mast/stem cell growth factor receptor Kit (Homo sapiens, UniProt P10721); test: Inhibition of c-KIT phosphorylation (unknown origin) expressed in human NCI-H526 cells at 0.001 to 1 uM incubated for 2 hrs by Western blot method
[34] = target: Platelet-derived growth factor receptor beta (Homo sapiens, UniProt P09619); test: Inhibition of PDGFRbeta phosphorylation (unknown origin) expressed in human U87MG cells at 0.001 to 1 uM incubated for 2 hrs by Western blot method; details: U-87MG ATCC
Chain of Platelet-derived growth factor receptor beta (P09619 whole entry): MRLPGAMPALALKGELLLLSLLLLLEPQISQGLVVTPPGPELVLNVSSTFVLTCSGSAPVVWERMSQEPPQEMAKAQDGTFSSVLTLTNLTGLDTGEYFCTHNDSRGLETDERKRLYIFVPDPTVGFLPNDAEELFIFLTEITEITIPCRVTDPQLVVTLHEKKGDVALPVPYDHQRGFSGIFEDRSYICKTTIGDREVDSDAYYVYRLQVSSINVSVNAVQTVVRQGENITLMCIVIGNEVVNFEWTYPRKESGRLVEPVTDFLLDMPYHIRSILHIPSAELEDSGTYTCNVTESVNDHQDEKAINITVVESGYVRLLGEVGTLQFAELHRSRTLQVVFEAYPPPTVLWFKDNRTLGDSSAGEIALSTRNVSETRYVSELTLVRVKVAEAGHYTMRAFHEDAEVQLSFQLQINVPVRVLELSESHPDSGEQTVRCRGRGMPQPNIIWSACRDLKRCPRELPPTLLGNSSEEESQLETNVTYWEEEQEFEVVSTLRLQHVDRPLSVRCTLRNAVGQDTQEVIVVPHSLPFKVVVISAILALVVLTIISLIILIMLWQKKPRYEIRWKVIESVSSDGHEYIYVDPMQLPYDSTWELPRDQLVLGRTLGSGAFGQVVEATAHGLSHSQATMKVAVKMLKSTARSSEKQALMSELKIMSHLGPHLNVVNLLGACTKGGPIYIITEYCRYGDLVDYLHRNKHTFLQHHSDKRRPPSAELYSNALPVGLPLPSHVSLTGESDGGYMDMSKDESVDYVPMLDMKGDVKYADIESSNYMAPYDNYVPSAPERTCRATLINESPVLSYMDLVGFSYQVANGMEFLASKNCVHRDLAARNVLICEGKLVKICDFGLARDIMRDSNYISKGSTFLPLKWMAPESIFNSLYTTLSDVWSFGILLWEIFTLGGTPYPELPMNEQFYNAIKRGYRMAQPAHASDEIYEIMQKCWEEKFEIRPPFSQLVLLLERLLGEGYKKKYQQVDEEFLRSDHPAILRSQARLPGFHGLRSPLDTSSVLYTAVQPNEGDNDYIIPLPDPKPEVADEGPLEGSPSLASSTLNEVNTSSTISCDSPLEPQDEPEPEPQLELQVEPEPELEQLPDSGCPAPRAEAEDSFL

T1 sequence (P04626 whole entry): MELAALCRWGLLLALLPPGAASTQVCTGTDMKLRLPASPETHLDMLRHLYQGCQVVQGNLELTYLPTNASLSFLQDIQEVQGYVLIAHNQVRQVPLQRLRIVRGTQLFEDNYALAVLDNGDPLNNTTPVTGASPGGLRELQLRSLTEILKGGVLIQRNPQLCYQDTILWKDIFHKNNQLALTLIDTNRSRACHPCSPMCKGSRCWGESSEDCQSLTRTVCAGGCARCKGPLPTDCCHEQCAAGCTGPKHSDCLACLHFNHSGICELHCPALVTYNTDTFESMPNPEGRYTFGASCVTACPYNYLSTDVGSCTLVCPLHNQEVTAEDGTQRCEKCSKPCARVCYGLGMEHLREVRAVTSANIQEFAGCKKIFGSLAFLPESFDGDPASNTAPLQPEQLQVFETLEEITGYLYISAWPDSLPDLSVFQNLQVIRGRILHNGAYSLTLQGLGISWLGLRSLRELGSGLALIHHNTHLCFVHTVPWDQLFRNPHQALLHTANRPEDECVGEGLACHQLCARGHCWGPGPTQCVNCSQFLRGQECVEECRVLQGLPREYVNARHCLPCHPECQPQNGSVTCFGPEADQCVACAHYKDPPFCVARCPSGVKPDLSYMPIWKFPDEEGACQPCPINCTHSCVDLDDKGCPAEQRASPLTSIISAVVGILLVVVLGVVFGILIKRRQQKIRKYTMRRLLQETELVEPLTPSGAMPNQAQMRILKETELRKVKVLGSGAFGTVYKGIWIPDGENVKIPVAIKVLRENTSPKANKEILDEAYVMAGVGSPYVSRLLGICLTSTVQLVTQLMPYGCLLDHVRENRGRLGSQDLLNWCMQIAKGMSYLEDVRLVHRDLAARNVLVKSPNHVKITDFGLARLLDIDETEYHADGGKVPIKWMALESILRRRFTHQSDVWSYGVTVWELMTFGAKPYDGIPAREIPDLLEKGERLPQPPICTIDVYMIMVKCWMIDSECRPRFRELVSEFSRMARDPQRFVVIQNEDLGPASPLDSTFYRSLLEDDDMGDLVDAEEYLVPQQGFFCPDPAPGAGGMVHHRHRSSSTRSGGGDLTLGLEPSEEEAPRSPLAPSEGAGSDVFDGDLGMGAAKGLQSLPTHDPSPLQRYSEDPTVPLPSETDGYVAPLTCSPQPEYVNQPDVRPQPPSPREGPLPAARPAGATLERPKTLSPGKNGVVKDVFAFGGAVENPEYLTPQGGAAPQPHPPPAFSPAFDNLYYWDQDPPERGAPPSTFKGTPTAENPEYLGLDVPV
Chain of Mast/stem cell growth factor receptor Kit (P10721 whole entry): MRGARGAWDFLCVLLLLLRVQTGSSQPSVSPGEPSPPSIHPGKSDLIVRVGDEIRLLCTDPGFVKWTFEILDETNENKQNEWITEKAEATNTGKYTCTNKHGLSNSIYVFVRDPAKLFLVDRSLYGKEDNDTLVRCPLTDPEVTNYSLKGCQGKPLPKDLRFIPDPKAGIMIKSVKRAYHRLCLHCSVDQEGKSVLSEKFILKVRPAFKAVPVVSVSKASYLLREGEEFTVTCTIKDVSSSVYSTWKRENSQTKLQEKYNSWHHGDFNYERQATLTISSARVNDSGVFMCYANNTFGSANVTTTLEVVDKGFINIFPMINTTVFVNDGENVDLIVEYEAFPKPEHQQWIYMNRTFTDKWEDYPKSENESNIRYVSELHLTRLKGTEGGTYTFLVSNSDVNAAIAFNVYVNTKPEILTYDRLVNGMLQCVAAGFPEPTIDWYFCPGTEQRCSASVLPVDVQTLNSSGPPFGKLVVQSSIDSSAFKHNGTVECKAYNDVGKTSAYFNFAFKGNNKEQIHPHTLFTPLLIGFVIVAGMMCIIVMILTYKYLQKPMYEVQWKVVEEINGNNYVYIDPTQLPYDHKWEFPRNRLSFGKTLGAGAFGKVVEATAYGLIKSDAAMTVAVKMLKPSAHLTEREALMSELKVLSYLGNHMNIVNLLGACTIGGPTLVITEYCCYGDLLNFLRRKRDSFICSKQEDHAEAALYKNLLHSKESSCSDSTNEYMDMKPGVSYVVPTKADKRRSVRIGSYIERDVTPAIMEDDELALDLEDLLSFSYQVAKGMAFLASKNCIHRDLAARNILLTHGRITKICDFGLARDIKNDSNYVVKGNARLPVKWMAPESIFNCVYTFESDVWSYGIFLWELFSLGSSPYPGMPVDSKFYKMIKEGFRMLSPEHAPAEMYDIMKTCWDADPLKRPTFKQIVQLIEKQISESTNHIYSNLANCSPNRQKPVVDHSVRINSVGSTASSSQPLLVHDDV
Chain of Vascular endothelial growth factor receptor 2 (P35968 whole entry): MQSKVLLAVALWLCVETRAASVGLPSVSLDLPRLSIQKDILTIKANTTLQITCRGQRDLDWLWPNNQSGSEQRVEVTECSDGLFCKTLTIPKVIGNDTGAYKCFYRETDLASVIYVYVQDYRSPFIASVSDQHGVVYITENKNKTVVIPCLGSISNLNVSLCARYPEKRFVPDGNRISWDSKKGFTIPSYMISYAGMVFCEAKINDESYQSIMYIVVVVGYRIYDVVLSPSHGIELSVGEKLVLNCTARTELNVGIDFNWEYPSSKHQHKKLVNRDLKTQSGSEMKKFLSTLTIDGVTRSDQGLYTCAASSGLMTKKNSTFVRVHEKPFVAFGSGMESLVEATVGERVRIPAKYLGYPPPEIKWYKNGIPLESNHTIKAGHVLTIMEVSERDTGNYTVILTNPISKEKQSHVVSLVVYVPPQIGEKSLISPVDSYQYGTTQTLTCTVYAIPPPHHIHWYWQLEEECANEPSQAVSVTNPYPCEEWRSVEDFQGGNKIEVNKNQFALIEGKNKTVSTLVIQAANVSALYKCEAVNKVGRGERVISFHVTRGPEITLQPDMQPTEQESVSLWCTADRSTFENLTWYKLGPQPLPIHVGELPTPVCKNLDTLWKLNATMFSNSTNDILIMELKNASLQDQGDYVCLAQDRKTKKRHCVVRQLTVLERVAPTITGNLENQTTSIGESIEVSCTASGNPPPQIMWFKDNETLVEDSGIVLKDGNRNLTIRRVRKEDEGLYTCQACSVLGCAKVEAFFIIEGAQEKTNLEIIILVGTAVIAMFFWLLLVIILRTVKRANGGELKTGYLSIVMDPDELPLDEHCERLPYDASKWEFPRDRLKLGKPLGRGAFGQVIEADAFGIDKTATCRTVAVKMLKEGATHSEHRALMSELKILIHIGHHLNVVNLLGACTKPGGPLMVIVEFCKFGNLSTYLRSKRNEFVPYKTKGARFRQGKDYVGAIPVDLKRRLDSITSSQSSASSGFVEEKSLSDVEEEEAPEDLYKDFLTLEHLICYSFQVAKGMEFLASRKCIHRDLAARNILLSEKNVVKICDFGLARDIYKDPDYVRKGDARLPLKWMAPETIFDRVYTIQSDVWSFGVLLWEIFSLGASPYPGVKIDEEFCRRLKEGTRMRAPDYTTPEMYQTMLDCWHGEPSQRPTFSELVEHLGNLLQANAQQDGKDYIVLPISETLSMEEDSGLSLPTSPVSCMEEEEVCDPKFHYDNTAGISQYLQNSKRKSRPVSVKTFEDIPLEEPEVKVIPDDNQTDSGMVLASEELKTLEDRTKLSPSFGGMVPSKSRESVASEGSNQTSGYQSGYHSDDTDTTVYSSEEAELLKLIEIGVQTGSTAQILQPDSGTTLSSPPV

CS(=O)(=O)CCNCc1ccc(-c2ccc3ncnc(Nc4ccc(OCc5cccc(F)c5)c(Cl)c4)c3c2)o1 [LAPATINIB]
IC50 [1]: 30.1 nM | IC50 (BT-474 [2]): 63.9 nM | IC50 (A-431): 643 nM | IC50 (MCF7): 8470 nM | Activity (BT-474 [3]): 71% | Activity (BT-474 [4]): 14% | Activity (BT-474 [5]): 15% | Activity (BT-474 [6]): 1% | Activity (BT-474 [7]): 82% | Activity (BT-474 [8]): 11% | Activity (BT-474 [9]): 7% | Activity (BT-474 [10]): 1% | Activity (BT-474 [11]): 84% | Activity (BT-474 [12]): 10% | Activity (BT-474 [13]): 6% | Activity (BT-474 [14]): 4% | Activity (BT-474 [15]): 84% | Activity (BT-474 [16]): 10% | Activity (BT-474 [17]): 6% | Activity (BT-474 [18]): 6% | Activity (BT-474 [19]): 81% | Activity (BT-474 [20]): 11% | Activity (BT-474 [21]): 8% | Activity (BT-474 [22]): 13% | inhibition in vivo at 200 mg/kg [23]: 70% | inhibition in vivo at 100 mg/kg [24]: 56% | Activity (Mus musculus [25]): Non-toxic | Activity (Mus musculus [26]): Non-toxic | inhibition [27]: Active | inhibition [28]: Active | inhibition [29]: Active | IC50 (cells [30]): 230 nM | IC50 (MDA-MB-453): 190 nM | IC50 (cells [31]): 590 nM | IC50 (MDA-MB-231): > 100000 nM | IC50 (NCI-H460): > 100000 nM | IC50 (MRC5): > 100000 nM | inhibition [32]: inactive | inhibition [33]: inactive | inhibition [34]: inactive
